We go through four compounds from PMC11522000 (Nature Microbiology, 2024).

The nature of data set [1]: Systemic exposure in the mouse efficacy studies. It is filed as in vivo. The note with it: mouse efficacy study, 10 mg kg^−1 oral.
A short description of data set [2]: Stability in intestinal S9 fraction. The data set is classed as in vitro ADME. Conditions: mouse. In outline: (§1)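 Test compound added to intestinal S9 fraction of each species to start the reaction. Incubated in a shaking water bath at 37 °C, with samples taken at sequential timepoints. Samples quenched with ice-cold acetonitrile and analysed by LC-MS/MS. Half-life calculated from the rate of parent compound depletion.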

The nature of data set [3]: Stability in intestinal S9 fraction. The data set is classed as in vitro ADME. Conditions: human. The method, boiled down: as §1
Data set [4] can be described thus: Hepatocytes metabolic stability. Conditions: mouse. It is filed as in vitro ADME. In outline: (§2)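 Test compound was incubated with liver microsomes or hepatocytes of each species, and parent depletion was quantified by LC-MS/MS. From this, in vitro half-life and intrinsic clearance were derived, along with predicted metabolic clearance and hepatic extraction ratio.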

The nature of the next data set: Cytotoxicity assay. The data set is classed as cell-based, human. Conditions: human, HepG2 cells (ATCC CRL-10741), HepG2 CC50, 96 h.
The target in another data set is HsPI(4)K (Homo sapiens, UniProt Q9UBF8). In words: PI. The note with it: HsPI(4)K IC50, 3 μM ATP. It is filed as biochemical.
HsPI(4)K, sequence (Q9UBF8 523-816 limits assumed): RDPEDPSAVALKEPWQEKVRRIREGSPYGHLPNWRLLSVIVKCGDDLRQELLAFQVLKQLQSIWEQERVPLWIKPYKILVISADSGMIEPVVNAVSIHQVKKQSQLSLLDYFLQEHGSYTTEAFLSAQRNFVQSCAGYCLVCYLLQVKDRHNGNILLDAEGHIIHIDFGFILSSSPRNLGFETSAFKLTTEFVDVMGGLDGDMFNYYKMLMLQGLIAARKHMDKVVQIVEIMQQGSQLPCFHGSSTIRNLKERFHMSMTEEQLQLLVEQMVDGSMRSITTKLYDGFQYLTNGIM
The nature of data set [5]: High-throughput equilibrium solubility. It is filed as physicochemical. Conditions: thermodynamic from solid. The method, boiled down: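 Equilibrium solubility was measured by a miniaturized shake-flask method with HPLC quantification.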
Data set [6] relates to C. parvum. In words: Mouse efficacy study. It is filed as in vivo, C57BL/6 IFN-γ-knockout mice. Conditions: oral 10 mg kg^−1, 5 days; nitazoxanide 100 mg kg^−1.
The target of a further data set is T1, CpPI(4)K (Cryptosporidium parvum, UniProt Q5CVD3).
T1 sequence (Q5CVD3 1-1114): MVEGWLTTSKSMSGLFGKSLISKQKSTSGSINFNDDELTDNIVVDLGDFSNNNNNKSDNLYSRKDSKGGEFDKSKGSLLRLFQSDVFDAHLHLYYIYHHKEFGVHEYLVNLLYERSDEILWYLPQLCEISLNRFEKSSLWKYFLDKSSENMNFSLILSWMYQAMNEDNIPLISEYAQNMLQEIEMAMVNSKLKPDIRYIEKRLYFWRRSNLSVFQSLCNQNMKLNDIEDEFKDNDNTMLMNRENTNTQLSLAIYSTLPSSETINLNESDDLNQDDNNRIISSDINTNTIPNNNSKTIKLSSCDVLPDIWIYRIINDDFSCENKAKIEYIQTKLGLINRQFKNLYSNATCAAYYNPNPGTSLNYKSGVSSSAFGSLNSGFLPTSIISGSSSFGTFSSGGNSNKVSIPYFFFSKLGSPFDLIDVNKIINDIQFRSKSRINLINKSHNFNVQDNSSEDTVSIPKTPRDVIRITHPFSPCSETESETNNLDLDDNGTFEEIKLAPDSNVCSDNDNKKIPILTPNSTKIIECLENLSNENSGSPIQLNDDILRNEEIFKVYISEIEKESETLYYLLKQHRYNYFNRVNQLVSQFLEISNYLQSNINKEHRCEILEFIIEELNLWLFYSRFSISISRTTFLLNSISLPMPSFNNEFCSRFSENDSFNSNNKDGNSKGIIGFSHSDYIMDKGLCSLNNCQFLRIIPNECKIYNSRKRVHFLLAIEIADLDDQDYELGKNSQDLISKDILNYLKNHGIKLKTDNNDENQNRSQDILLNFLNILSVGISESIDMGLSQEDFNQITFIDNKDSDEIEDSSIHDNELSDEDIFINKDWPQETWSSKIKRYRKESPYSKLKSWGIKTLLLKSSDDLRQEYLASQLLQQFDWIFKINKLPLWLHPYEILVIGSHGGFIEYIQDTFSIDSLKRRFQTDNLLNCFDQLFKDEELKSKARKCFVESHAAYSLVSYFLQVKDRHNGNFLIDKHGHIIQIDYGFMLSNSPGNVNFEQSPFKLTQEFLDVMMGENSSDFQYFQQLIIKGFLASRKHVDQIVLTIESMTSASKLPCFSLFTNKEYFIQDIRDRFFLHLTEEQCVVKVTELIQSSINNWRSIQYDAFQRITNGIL
In words: PI. It is filed as biochemical, C. parvum. Conditions: CpPI(4)K IC50, 3 μM ATP. The method, boiled down:
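Enzyme was pre-incubated with compound for 5 min at room temperature. The reaction was started with substrate mix at twice final strength (PI, ATP, Tris-HCl pH 7.5, DTT, 0.05% Triton X-100, MnCl2) and run 50 min at room temperature. ADP was measured by ADP-Glo luminescence. IC50s came from in-plate duplicate 10-point 3-fold dilutions, with DMSO and reference-inhibitor controls. The C. parvum enzymes (wild type and mutants) were full-length proteins expressed from baculovirus in Sf21 cells.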

The subject of data set [7] is C. parvum. In words: Washout assay, nanoluciferase-expressing C. parvum. It is filed as cell-based, Cryptosporidium parvum. Conditions: regardless of the stage of drug exposure. In outline:
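HCT-8 cells were grown to ~90% confluence, then infected with 400 nanoluciferase-expressing oocysts per well. Before infection, oocysts were primed for excystation with 10 mM HCl in water (10 min, 37 °C), then 2 mM sodium taurocholate in DPBS with Ca/Mg (10 min, 16 °C). Luminescence was read over time. RLU taken soon after infection served as day 0 and was used to normalize each timepoint.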

Data set [8] has as its system C. parvum. In words: Time-kill assay, nanoluciferase-expressing C. parvum. The data set is classed as cell-based, Cryptosporidium parvum.
Data set [9] in a line: Hepatocytes metabolic stability. The data set is classed as in vitro ADME. Conditions: human. The method, boiled down:
as §2

The nature of data set [10]: Plasma stability. The data set is classed as in vitro ADME. The note with it: human. The method, boiled down:
(§3)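 Test compound was added to plasma and incubated at 37 °C in a shaking water bath, with samples taken at sequential timepoints. Samples were quenched with ice-cold acetonitrile and analysed by LC-MS/MS, and half-life was calculated from the depletion rate.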

Data set [11] can be described thus: Plasma stability. It is filed as in vitro ADME. Conditions: mouse. In outline: as §3
The test system of data set [12] is C. parvum. In words: Cytopathic effect. The data set is classed as cell-based, Cryptosporidium parvum. The note with it: read-out: Cp CPE EC50; C. parvum, HCT-8, 48 h. In outline: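 HCT-8 cells were grown at 37 °C, 5% CO2 in RPMI-1640 with 10% heat-inactivated FBS. Oocysts were excysted in 10 mM HCl/HBSS for 10 min at 37 °C, then in 2 mM sodium taurocholate in L-15/UltraCULTURE medium for 5 min. Infected cells were seeded onto pre-spotted compound (10-point, 3-fold dilution; DMSO and reference-inhibitor controls) and incubated 48 h. Cells were then lysed for a viability read-out, and concentration-response curves were fitted.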

Data set [13] has as its system C. parvum. In words: Host cell invasion assay. The data set is classed as cell-based, Cryptosporidium parvum. The note with it: HCT-8, 3 h; EDI048 and KDU731 20 µM, wiskostatin 11.3 µM. The method, boiled down: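 HCT-8 monolayers were 95–100% confluent. Compounds were added at twice the final concentration 1 h before infection with 50,000 primed oocysts per well. Plates were kept 3 h at 37 °C, 5% CO2, then washed with PBS-0.1% Tween 20, fixed in 4% PFA for 15 min at room temperature, permeabilized with 0.25% Triton X-100 and blocked in 4% BSA. Vacuoles were stained with fluorescein-VVL and nuclei with Hoechst, then imaged.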

Converted amounts (≈) assume the structure as drawn.

In general, half-life refers to how long it takes for the measured level to halve. Low readings indicate fast loss, high ones slow loss. By CC50 is commonly meant the concentration giving 50% cytotoxicity. Higher therefore signals better tolerance by the cells. By IC50 is commonly meant the concentration at which inhibition is half-maximal. A high value points to weaker potency in that assay. In general, solubility refers to the dissolved amount per volume that the medium holds. A lower solubility goes with little dissolved substance. In the case of `CNC(=O)c1ccc(-c2cnn3ccc(C(=O)N(CCC(=O)OCC(=O)N(C)C)c4ccc(Cl)cc4)cc23)cc1` [Compound 3, 2-(dimethylamino)-2-oxoethyl 3-(N-(4-chlorophenyl)-3-(4-(methylcarbamoyl)phenyl)pyrazolo[1,5-a]pyridine-5-carboxamido)propanoate], the “AUC (time 0 to last timepoint)” value in [1] is listed as “<LLOQ^f”. Also, in [1], the Cmax entry is listed as “<LLOQ^f”. The figures for the half-life in data set [2], in data set [3] and in data set [4] (hepatocytes) were 9.2 min, 45 min and below 2.8 min, respectively. The “Hepatocytes ER” value in data set [4] worked out at 93%. In the data set “Cytotoxicity assay”, this compound had a CC50 at 96 h of 38200 nM. Moreover, the half-maximal inhibitory concentration (IC50) at HsPI(4)K stood at 1030 ± 485 nM; against CpPI(4)K, 5 nM. Besides, the solubility in [5] (FaSSIF) was 355 µM (≈ 200 µg/mL); in [5] (pH 6.8, aqueous buffer), 11 µM (≈ 6.18 µg/mL). In addition, the “efficacy in the mouse model” value with C. parvum [6] was “inactive in vitro and in vivo”.
The compound `CC(=O)Oc1ccccc1C(=O)Nc1ncc([N+](=O)[O-])s1` [NTZ, Nitazoxanide, reference compound] yielded a CC50 at 96 h in “Cytotoxicity assay” of 34900 nM. The “washout: cidal activity” value in the data set with C. parvum [7] is listed as “not cidal”. Also, the IC50 on HsPI(4)K was above 30000 nM; on CpPI(4)K it was above 10000 nM. The “efficacy in the mouse model” value in the data set on C. parvum [6] is listed as “not efficacious”. In the data set on C. parvum [8], the parasiticidal or parasitistatic result is “static”.
For orientation: EC50 means the concentration needed to bring the measured effect to its halfway point. For `CNC(=O)c1ccc(-c2cnn3ccc(C(=O)N(C[C@H]4CCC(=O)O4)c4ccc(OC(F)(F)F)cc4)cc23)cc1` [Compound 4, (R)-3-(4-(methylcarbamoyl)phenyl)-N-((5-oxotetrahydrofuran-2-yl)methyl)-N-(4-(trifluoromethoxy)phenyl)pyrazolo[1,5-a]pyridine-5-carboxamide], the half-life is 96 min in data set [2]; 4.8 min in [9] (hepatocytes); above 120 min in “Plasma stability [10]”; below 5 min in the data set “Plasma stability [11]”; 215 min in data set [3]. The “Hepatocytes ER” value in data set [9] came to 95%. Moreover, the EC50 in the data set on C. parvum [12] came to 349 ± 181 nM. This compound also yielded a CC50 at 96 h in “Cytotoxicity assay” of 32200 nM. Moreover, the IC50 at HsPI(4)K came out at 1380 ± 130 nM; against CpPI(4)K, 18 ± 11 nM. Besides, in data set [5] (pH 6.8, aqueous buffer), the concentration in solution (solubility) came to 37 µM (≈ 20.4 µg/mL). In addition, the “efficacy in the mouse model” value with C. parvum [6] was “poor in vivo efficacy”.
With `CN(C)C[C@H](O)Cn1c2ccc(Br)cc2c2cc(Br)ccc21` (racemic) [wiskostatin, reference compound], the sporozoite invasion result with C. parvum [13] is “prevented sporozoite invasion and formation of trophozoites”.
